Active and inactive are the calls of the source. No cut-off for these calls is given here.
Columns and labels:
[1] = system: Plasmodium berghei; assay: Antimalarial activity against Plasmodium berghei infected in mouse assessed as change in mean survival time at 10 mg/kg, sc administered as single dose 72 hrs after parasite infection (reference value: 6.1 days); assay type: functional; conditions: route subcutaneous
[2] = system: Plasmodium berghei; assay: Antimalarial activity against Plasmodium berghei infected in mouse assessed as change in mean survival time at 20 mg/kg, sc administered as single dose 72 hrs after parasite infection (reference value: 6.1 days); assay type: functional; conditions: route subcutaneous
[3] = system: Plasmodium berghei; assay: Antimalarial activity against Plasmodium berghei infected in mouse assessed as change in mean survival time at 40 mg/kg, sc administered as single dose 72 hrs after parasite infection (reference value: 6.1 days); assay type: functional; conditions: route subcutaneous
[4] = system: Plasmodium berghei; assay: Antimalarial activity against Plasmodium berghei infected in mouse assessed as curing of parasite infection at 640 mg/kg, sc administered as single dose 72 hrs after parasite infection; assay type: functional, organism-based; design: dose 640 mg/kg
[5] = system: Plasmodium berghei; assay: Antimalarial activity against sc dosed Plasmodium berghei infected in mouse assessed as dose resulting in mean survival time […]; assay type: functional; conditions: read-out: MED
[6] = system: Plasmodium berghei; assay: Antimalarial activity against Plasmodium berghei infected in mouse assessed as curing of parasite infection at 160 mg/kg, sc administered as single dose 72 hrs after parasite infection; assay type: functional, organism-based; design: dose 160 mg/kg
Summary of the method: (§1)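 Mice (five per group) infected with P. berghei were given a single subcutaneous dose 72 h after infection. Increase in mean survival time over infected untreated controls was recorded, and an increase of at least 100% counted as activity. The screen was run by Rane Laboratories.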

[7] = system: Plasmodium berghei; assay: Antimalarial activity against Plasmodium berghei infected in mouse assessed as curing of parasite infection at 320 mg/kg, sc administered as single dose 72 hrs after parasite infection; assay type: functional, organism-based; design: dose 320 mg/kg; summary of the method: as §1
[8] = system: Plasmodium berghei; assay: Antimalarial activity against Plasmodium berghei infected in mouse assessed as change in mean survival time at 80 mg/kg, sc administered as single dose 72 hrs after parasite infection (reference value: 6.1 days); assay type: functional; conditions: route subcutaneous
[9] = system: Plasmodium berghei; assay: Antimalarial activity against Plasmodium berghei infected in mouse assessed as change in mean survival time at 640 mg/kg, sc administered as single dose 72 hrs after parasite infection (reference value: 6.1 days); assay type: functional; conditions: route subcutaneous

| Compound | MST [1] | MST [2] | MST [3] | Activity [4] | minimal effective dose [5] | Activity [6] | Activity [7] | MST [8] | MST [9] |
| --- | --- | --- | --- | --- | --- | --- | --- | --- | --- |
| CCCCN(CCCC)CC(O)c1cc(-c2ccc(Cl)cc2)cc2c(Cl)cc(Cl)cc12.Cl (stereo not given) | 7.9 days | 9.5 days | 10.5 days | Active | 10 mg/kg | – | – | – | – |
| Cl.OC(c1cc(-c2ccc(Cl)cc2)nc2c(Cl)cc(Cl)cc12)C1CCCCN1 (stereo not given) | – | – | – | – | 5 mg/kg | – | – | – | – |
| CCCCN(CCCC)CCC(O)c1cc(-c2ccc(Cl)cc2)cc2c(Cl)cc(Cl)cc12.Cl (stereo not given) | 2.9 days | 12.1 days | – | Active | – | Active | Active | – | – |
| Cl.OC(CC1CCCCN1)c1cc(-c2ccc(Cl)cc2)cc2c(Cl)cc(Cl)cc12 (stereo not given) | 3.6 days | 9.8 days | 11.8 days | – | – | – | – | 16.6 days | 6 days |
| CCCCN(CCCC)CC(O)c1cc(-c2ccc(Cl)cc2)nc2c(Cl)cc(Cl)cc12.Cl (stereo not given) | – | – | – | – | 10 mg/kg | – | – | – | – |
| CC(=O)O.OC(c1cc(-c2ccc(Cl)cc2)cc2c(Cl)cc(Cl)cc12)C1CCCCN1 (stereo not given) | 0.5 days | 1.1 days | – | – | 20 mg/kg | – | – | – | – |

Source: ChEMBL document CHEMBL3227949, “Antimalarials. 4. Trichloronaphthalene amino alcohols” (1979)
